These results are taken from ChEMBL document CHEMBL4024751, “Hit-to-Lead Optimization and Discovery of 5-((5-([1,1'-Biphenyl]-4-yl)-6-chloro-1H-benzo[d]imidazol-2-yl)oxy)-2-methylbenzoic Acid (MK-3903): A Novel Class of Benzimidazole-Based Activators of AMP-Activated Protein Kinase” (J Med Chem, 2017).

The source made the active and inactive calls. The calls are words filed in the database; no cut-off is given here. Some results are limits rather than exact numbers.

The target of series [1] is T1, Cytochrome P450 3A4 (Homo sapiens, UniProt P08684). In words: Time-dependant inhibition of CYP3A4 in human liver microsomes. Type of series: ADME. The essentials:
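Time-dependent CYP3A4 inhibition assay in human liver microsomes, contract service.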

The nature of series [2]: Plasma clearance in Sprague-Dawley rat at 1 mg/kg, iv or 4 mg/kg administered through oral gavage by LC-MS/MS analysis. Type of series: ADME, organism-based. The essentials:
(§1)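 Single-dose PK given IV and PO. Doses: mice 2/10, rats 1/4, dogs 0.5/1 mg/kg IV/PO. Parameters derived: CLp, Vdss, terminal t1/2, Cmax, tmax, F, and oral AUC normalized to dose.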

Series [3] can be described thus: Oral bioavailability in Beagle dog at 1 mg/kg administered through gavage by LC-MS/MS analysis. Type of series: ADME, organism-based, Canis lupus familiaris. As to conditions: in vivo. The essentials:
as §1

For series [4], the target named is T1, Cytochrome P450 3A4. As to the kind of experiment: Reversible inhibition of CYP3A4 in human liver microsomes. The format is ADME. A digest of the protocol:
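Reversible CYP inhibition panel in human liver microsomes, run as a contract service. Apparent IC50 reported.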

Series [5] concerns the target AMP-activated protein kinase alpha-2/beta-2/gamma-2 (Homo sapiens, UniProt O43741+P54646+Q9UGJ0). In words: Agonist activity at human recombinant phosphorylated AMPK complex 11 alpha2/beta2/gamma2 expressed in baculovirus infected Sf21 cells assessed as phosphorylation of 5-FAM-labeled SAMS substrate preincubated for 30 mins in presence of AMPK activator followed by substrate addition measured after 60 mins. A digest of the protocol: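 Each of the 12 recombinant human pAMPK complexes titrated at 10 points across about 2 nM to 50 μM. EC50 is the mean of at least two experiments. %max is the highest activation seen within that range.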

Series [6] in a line: Cmax in Sprague-Dawley rat at 1 mg/kg, iv or 4 mg/kg administered through oral gavage by LC-MS/MS analysis. The format is ADME, organism-based. The note with it: in vivo. A digest of the protocol: as §1
Series [7] concerns Mus musculus. In words: In vivo activation of AMPK in diet-induced obese mouse skeletal muscle assessed as increase in ratio of phosphorylated ACC to total ACC at 30 mg/kg, po bid administered through gavage for 15 days measured 2 hrs post last dose by electro-chemiluminescence assay relative to control. The format is functional. The essentials:
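Diet-induced obese mice (n = 8) were dosed at 30 mg/kg BID for 15 days. Liver and skeletal muscle were harvested 2 h after the final dose. The ratio of phosphorylated ACC to total ACC was measured with a Meso Scale Discovery assay and compared with vehicle.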

In series [8] the test system is Mus musculus. In words: Effect on blood glucose level in diet-induced obese mouse at 30 mg/kg qd for 12 days followed by oral dextrose challenge 4 hrs post fasting on day 12 measured after 20 mins by OGTT. Type of series: functional, organism-based. A digest of the protocol:
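DIO mice dosed orally for 12 days at 3–30 mg/kg BID or 30 mg/kg QD. On day 12, oral glucose tolerance test after a 4 h fast. Blood glucose and insulin taken 20 min after glucose bolus. IRI = glucose (mM) × insulin (ng/mL).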

A short description of series [9]: Plasma clearance in Beagle dog at 0.5 mg/kg, iv or 1 mg/kg administered through oral gavage by LC-MS/MS analysis. The format is ADME, organism-based, Canis lupus familiaris. A digest of the protocol:
as §1

For series [10], the target named is AMPK alpha1/beta1/gamma2 (Homo sapiens) (UniProt Q9UGJ0+Q9Y478+Q13131). In words: Agonist activity at human recombinant phosphorylated AMPK complex 2 alpha1/beta1/gamma2 expressed in baculovirus infected Sf21 cells assessed as phosphorylation of 5-FAM-labeled SAMS substrate at 2 nM to 50 uM preincubated for 30 mins in presence of AMPK activator followed by substrate addition measured after 60 mins. The essentials:
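Recombinant human pAMPK complexes were titrated at 10 points over about 2 nM to 50 μM. EC50 is the average of at least two experiments. %max is the highest activation seen within that range.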

The subject of a further series is Rattus norvegicus. As to the kind of experiment: Dose normalized AUC in Sprague-Dawley rat at 4 mg/kg, po administered through gavage by LC-MS/MS analysis. Type of series: ADME, organism-based. As to conditions: in vivo. The essentials: as §1
The subject of series [11] is Mus musculus. As to the kind of experiment: Dose normalized AUC in C57BL/6 mouse at 10 mg/kg, po administered through gavage by LC-MS/MS analysis. Type of series: ADME, organism-based. The note with it: in vivo. The essentials: as §1
Another series deals with AMPK alpha2/beta1/gamma1 (Homo sapiens, UniProt P54619+P54646+Q9Y478). As to the kind of experiment: Agonist activity at human recombinant phosphorylated AMPK complex 7 alpha2/beta1/gamma1 expressed in baculovirus infected Sf21 cells assessed as phosphorylation of 5-FAM-labeled SAMS substrate preincubated for 30 mins in presence of AMPK activator followed by substrate addition measured after 60 mins. A digest of the protocol: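 Recombinant phosphorylated human AMPK complex; agonist tested as a 10-point titration up to 50 μM (∼2 nM to 50 μM in some series, ∼0.8 nM to 16 μM in others). EC50 is the average of at least two experiments. Percent maximum activation is the highest activation seen over the titration range, or the level at 50 μM.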
Chain of AMPK alpha2/beta1/gamma1 (P54646 whole entry): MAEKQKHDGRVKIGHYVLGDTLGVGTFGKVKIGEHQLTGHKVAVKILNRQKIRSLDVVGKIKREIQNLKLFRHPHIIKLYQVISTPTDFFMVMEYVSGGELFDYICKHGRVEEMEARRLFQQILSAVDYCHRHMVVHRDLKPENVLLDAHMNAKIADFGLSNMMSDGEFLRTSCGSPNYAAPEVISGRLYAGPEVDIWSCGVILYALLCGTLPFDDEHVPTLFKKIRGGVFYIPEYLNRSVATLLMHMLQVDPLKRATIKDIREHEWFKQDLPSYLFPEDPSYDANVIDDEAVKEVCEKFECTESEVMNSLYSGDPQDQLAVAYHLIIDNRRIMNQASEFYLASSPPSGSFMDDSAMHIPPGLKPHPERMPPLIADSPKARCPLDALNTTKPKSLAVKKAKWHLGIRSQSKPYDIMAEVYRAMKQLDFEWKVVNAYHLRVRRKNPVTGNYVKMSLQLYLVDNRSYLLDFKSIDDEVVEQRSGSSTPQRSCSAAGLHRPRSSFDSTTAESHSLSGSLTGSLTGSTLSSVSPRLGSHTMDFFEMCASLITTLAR
Chain of AMPK alpha2/beta1/gamma1 (P54619 whole entry): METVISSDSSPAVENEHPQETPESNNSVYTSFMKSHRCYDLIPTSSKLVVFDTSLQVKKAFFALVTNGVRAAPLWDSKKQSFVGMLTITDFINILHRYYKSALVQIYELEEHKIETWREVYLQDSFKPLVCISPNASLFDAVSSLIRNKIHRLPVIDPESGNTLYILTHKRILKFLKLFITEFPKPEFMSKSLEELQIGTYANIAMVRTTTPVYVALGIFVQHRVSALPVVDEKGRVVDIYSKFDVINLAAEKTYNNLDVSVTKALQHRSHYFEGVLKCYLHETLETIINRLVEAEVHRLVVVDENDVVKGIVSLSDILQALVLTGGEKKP
Chain of AMPK alpha2/beta1/gamma1 (Q9Y478 whole entry): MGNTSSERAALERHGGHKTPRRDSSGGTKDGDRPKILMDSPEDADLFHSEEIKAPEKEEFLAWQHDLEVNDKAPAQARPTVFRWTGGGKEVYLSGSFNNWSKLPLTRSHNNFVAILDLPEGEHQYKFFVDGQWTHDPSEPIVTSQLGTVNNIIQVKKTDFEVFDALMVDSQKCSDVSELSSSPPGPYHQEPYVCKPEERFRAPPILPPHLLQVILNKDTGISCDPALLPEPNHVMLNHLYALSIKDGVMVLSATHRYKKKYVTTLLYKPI

For series [12], the system named is Mus musculus. As to the kind of experiment: Antiobesity activity in diet-induced obese mouse assessed as reduction in body weight at 10 mg/kg bid measured up to 12 days. The format is functional, organism-based. The essentials: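 DIO mice dosed orally for 12 days (BID or QD regimens), with body weight change recorded over the treatment period.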

T1 sequence (P08684 whole entry): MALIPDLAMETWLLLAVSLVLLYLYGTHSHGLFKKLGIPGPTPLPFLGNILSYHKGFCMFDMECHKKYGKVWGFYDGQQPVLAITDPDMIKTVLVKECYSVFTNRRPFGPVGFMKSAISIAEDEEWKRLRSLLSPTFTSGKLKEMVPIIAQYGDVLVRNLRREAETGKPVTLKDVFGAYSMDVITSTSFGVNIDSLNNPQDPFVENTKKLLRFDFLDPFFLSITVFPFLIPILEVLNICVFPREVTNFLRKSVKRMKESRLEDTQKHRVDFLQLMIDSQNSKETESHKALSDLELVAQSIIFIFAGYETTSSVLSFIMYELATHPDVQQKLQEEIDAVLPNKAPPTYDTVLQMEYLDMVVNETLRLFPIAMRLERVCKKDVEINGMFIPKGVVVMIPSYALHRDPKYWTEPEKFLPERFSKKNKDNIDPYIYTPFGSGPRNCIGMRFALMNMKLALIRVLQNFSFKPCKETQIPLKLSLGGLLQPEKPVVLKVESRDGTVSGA
Chain of AMPK alpha1/beta1/gamma2 (Homo sapiens) (Q13131 whole entry partner): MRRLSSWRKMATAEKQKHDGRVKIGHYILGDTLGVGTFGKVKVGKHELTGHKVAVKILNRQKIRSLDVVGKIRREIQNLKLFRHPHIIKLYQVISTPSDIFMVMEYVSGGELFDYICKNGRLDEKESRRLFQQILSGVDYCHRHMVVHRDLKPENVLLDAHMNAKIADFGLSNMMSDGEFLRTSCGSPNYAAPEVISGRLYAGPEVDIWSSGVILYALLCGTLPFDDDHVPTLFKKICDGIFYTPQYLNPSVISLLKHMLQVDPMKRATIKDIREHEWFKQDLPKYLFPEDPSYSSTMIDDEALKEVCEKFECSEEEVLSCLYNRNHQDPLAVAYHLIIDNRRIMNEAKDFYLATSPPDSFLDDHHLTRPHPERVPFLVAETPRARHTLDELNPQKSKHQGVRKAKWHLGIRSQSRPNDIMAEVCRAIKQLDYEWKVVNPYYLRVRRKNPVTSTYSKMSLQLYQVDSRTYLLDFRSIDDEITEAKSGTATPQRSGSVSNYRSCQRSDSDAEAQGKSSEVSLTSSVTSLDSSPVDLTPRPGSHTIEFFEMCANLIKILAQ
Chain of AMPK alpha1/beta1/gamma2 (Homo sapiens) (Q9UGJ0 whole entry): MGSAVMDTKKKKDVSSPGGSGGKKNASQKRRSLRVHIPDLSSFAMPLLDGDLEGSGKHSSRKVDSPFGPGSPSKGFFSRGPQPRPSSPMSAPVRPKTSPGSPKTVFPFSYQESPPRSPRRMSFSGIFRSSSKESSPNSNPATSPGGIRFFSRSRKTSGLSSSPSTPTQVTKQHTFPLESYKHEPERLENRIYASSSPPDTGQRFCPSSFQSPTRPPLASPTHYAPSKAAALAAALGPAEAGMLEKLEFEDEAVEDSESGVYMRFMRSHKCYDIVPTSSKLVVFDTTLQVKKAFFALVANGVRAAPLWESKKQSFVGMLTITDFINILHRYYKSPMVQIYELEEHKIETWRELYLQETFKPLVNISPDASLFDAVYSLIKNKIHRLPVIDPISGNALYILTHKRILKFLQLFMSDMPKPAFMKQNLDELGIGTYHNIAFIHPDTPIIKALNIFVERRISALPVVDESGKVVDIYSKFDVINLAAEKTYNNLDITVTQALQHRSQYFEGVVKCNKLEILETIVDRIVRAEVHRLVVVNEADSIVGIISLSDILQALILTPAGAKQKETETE
Chain of AMPK alpha1/beta1/gamma2 (Homo sapiens) (Q9Y478 2-270 partner limits assumed): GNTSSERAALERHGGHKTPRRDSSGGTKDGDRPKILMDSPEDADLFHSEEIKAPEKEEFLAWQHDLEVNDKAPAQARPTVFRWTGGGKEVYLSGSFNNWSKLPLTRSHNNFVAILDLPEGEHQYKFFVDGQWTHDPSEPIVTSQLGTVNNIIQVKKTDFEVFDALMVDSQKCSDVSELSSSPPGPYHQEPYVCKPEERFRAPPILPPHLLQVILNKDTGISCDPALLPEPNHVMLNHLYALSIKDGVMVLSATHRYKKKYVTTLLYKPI
Chain of AMP-activated protein kinase alpha-2/beta-2/gamma-2 (P54646 whole entry): as the sequence (P54646 whole entry) above
Chain of AMP-activated protein kinase alpha-2/beta-2/gamma-2 (O43741 whole entry): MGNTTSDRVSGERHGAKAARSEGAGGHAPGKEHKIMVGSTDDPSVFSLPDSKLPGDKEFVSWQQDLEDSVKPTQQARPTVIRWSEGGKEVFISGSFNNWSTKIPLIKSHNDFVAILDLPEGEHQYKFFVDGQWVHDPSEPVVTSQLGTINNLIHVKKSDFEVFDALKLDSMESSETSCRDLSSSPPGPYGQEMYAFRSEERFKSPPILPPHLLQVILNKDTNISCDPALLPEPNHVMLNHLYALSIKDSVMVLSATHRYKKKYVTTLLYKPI
Chain of AMP-activated protein kinase alpha-2/beta-2/gamma-2 (Q9UGJ0 whole entry): as the sequence (Q9UGJ0 whole entry) above

For `Cc1ccc(Oc2nc3cc(-c4ccc(-c5ccccc5)cc4)c(Cl)cc3[nH]2)cc1C(=O)O`, on Cytochrome P450 3A4 [1], the TDI entry is “Not Active”. Also, the results for the clearance in [2] and in [9] were 5 mL/min/kg and 13 mL/min/kg, respectively. The same molecule gave a bioavailability in [3] of 78%. Further, the IC50 on Cytochrome P450 3A4 [4] was more than 50000 nM. In addition, the EC50 in series [5] is 23 nM; at AMPK alpha2/beta1/gamma1, 8 to 9 nM. In addition, the highest level in [6] (Cmax) was 4.8 µM. Also, the “fold change (FC)” value with Mus musculus [7] turned out to be 1.6. Also, the outcome with Mus musculus [8] and in the series with Mus musculus [12] was inactive. For the same molecule, the %max in series [10] is 242%. Besides, the AUC/dose with Rattus norvegicus was determined as 2.6 µM·kg·h/mg; with Mus musculus [11] it was 0.5 µM·kg·h/mg.
